As usually defined, the IC50 is the concentration at which inhibition is half-maximal. A lower IC50 goes with inhibition by little substance.

This is an account of results in ChEMBL document CHEMBL1275286, “Synthesis of the steroidal glycoside (25R)-3β,16β-diacetoxy-12,22-dioxo-5α-cholestan-26-yl β-D-glucopyranoside and its anti-cancer properties on cervicouterine HeLa, CaSki, and ViBo cells” (Eur J Med Chem, 2010).

Series [1] relates to Ca-Ski. Put plainly: Cytotoxicity against human CaSki cells assessed as LDH release at IC50 after 24 hrs by spectrophotometry. In kind it is functional. The essentials:
(§1)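 7500 cells/well grown 24 h, then exposed for 24 h to the line's IC50 concentration or to ethanol (10 μL/mL). LDH in the supernatant read by INT-formazan at 500 nm, expressed against Triton X-100 lysis set as 100%. Mean ± S.D. of three independent experiments with three repetitions; Student's t-test.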
A general note: LDH in the medium is a marker of cell lysis.

In series [2] the test system is HeLa. Put plainly: Induction of apoptosis in human HeLa cells assessed as caspase 3 activation at 65 uM after 24 hrs by immunocytochemistry. In kind it is functional, cell-based. The essentials:
(§2)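 Seeded at […] in RPMI-1640 with 5% NCS for 24 h, then treated with 42 or 65 μM. Fixed in formaldehyde, permeabilized in 0.5% Triton X-100, blocked. Rabbit polyclonal anti-active caspase-3 (1:50), then FITC goat anti-rabbit (1:200), DAPI counterstain. Epifluorescence microscopy; representative of three independent assays.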

Series [3] is described as follows: Cell cycle arrest in human ViBo cells assessed as accumulation at G1 phase at 42 uM after 24 hrs by flow cytometry. In kind it is functional, cell-based. The method in brief:
(§3)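 Seeded at 10^5 cells/mL and grown 24 h, then exposed to 42 or 65 μM for 24 h, with ethanol as control. Harvested with versene, fixed and permeabilized in 50% methanol/PBS, treated with RNase (2.5 U/mL), stained with propidium iodide (0.2 μg/mL). Flow cytometry gave % DNA distribution by phase; Student's t-test versus ethanol.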

The subject of series [4] is Ca-Ski. Put plainly: Induction of apoptosis in human CaSki cells assessed as chromatin condensation at 65 uM after 24 hrs by DAPI staining. Type of series: functional, cell-based.
In series [5] the test system is HeLa. Put plainly: Induction of apoptosis in human HeLa cells assessed as caspase 3 activation at 42 uM after 24 hrs by immunocytochemistry. Type of series: functional, cell-based. The essentials: as §2
Series [6] can be described thus: Cell cycle arrest in human ViBo cells assessed as accumulation at G1 phase at 65 uM after 24 hrs by flow cytometry. Type of series: functional, cell-based. Particulars: 42 uM, in the assay text read “at 42 uM” for “at 65 uM”. The essentials: as §3
Background: A flow cytometer gives signals particle by particle.

The test system of series [7] is Ca-Ski. Put plainly: Antiproliferative activity human CaSki cells after 24 hrs by crystal violet staining. Type of series: functional, cell-based. The essentials:
(§4)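 Cells kept in RPMI-1640 with 5% newborn calf serum, 37 °C, 5% CO2, in exponential growth. 7500 cells/well seeded and grown 24 h, then exposed to a range of concentrations with ethanol as vehicle (1% in controls). Crystal violet staining after 24 h, absorbance at 590 nm; IC50 from dose–response curves.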

Series [8] in a line: Antiproliferative activity non-tumor human cervical fibroblast at 42 uM after 24 hrs by crystal violet staining. The essentials: (§5)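 Primary fibroblasts from hysterectomy cervix explants of patients without malignant disease. Tissue digested with 0.05% trypsin at 37 °C, cultured in RPMI-1640 with 10% NCS, adherent cells subcultured. Exposed to 42 or 65 μM, with 1% ethanol in controls. Cell number by crystal violet staining.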

A short description of series [9]: Effect on enriched human lymphocyte proliferation at 42 uM after 72 hrs by CSFE staining. In kind it is cell-based. The essentials:
(§6)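 PBMCs from healthy donors' heparinized blood isolated on a Hypaque gradient; adherent cells removed after 1 h. Labeled with 12 μM CFSE (final) for 15 min at room temperature, quenched with NCS, washed. Plated at 2×10^5 cells/well, unstimulated, PHA-stimulated or treated (42 or 65 μM), five replicates, 72 h at 37 °C.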

The nature of series [10]: Cytotoxicity against human ViBo cells assessed as LDH release at IC50 after 24 hrs by spectrophotometry. Type of series: functional. The method in brief:
as §1

Series [11] has as its system HeLa. Put plainly: Induction of apoptosis in human HeLa cells assessed as DNA fragmentation at IC50 after 24 hrs by TUNEL assay. In kind it is functional, cell-based. The method in brief:
(§7)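 Cells on coverslips treated at IC50 for 24 h, with ethanol (10 μL/mL) as control. Fixed in 2% formaldehyde 20 min, permeabilized with 0.05% Triton X-100 for 5 min at 4 °C. TdT labeling with biotin-dUTP for 1 h at 37 °C, detected with rhodamine-streptavidin, DAPI counterstain. Fluorescence microscopy; representative of three independent assays.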

Series [12] relates to Ca-Ski. Put plainly: Induction of apoptosis in human CaSki cells assessed as caspase 3 activation at 42 uM after 24 hrs by immunocytochemistry. Type of series: functional, cell-based. The method in brief:
as §2

Series [13] relates to HeLa. Put plainly: Cytotoxicity against human HeLa cells assessed as LDH release at IC50 after 24 hrs by spectrophotometry. Type of series: functional. The essentials:
as §1

The test system of series [14] is HeLa. Put plainly: Cell cycle arrest in human HeLa cells assessed as accumulation at S phase at 65 uM after 24 hrs by flow cytometry. Type of series: functional, cell-based. The essentials: as §3
Series [15] in a line: Effect on enriched human lymphocyte proliferation at 65 uM after 72 hrs by CSFE staining. Type of series: cell-based. The essentials:
as §6

Series [16] deals with Ca-Ski. Put plainly: Induction of apoptosis in human CaSki cells assessed as caspase 3 activation at 65 uM after 24 hrs by immunocytochemistry. In kind it is functional, cell-based. The method in brief: as §2
The nature of series [17]: Antiproliferative activity non-tumor human cervical fibroblast at 65 uM after 24 hrs by crystal violet staining. The method in brief:
as §5

In series [18] the test system is HeLa. Put plainly: Induction of apoptosis in human HeLa cells assessed as chromatin condensation at 65 uM after 24 hrs by DAPI staining. In kind it is functional, cell-based.
The test system of series [19] is Ca-Ski. Put plainly: Induction of apoptosis in human CaSki cells assessed as DNA fragmentation at IC50 after 24 hrs by TUNEL assay. In kind it is functional, cell-based. The method in brief: as §7
The nature of series [20]: Cytotoxicity against human lymphocytes assessed as LDH release at IC50 after 72 hrs by spectrophotometry. To be noted: lymphocyte.
Series [21] relates to Ca-Ski. Put plainly: Cell cycle arrest in human CaSki cells assessed as accumulation at G2/M phase at 65 uM after 24 hrs by flow cytometry. Type of series: functional, cell-based. The method in brief: as §3
Series [22] concerns Ca-Ski. Put plainly: Cell cycle arrest in human CaSki cells assessed as accumulation at G2/M phase at 42 uM after 24 hrs by flow cytometry. Particulars: 65 uM, in the assay text read “at 65 uM” for “at 42 uM”. Type of series: functional, cell-based. The essentials:
as §3

In series [23] the test system is HeLa. Put plainly: Cell cycle arrest in human HeLa cells assessed as accumulation at S phase at 42 uM after 24 hrs by flow cytometry. To be noted: 65 uM, in the assay text read “at 65 uM” for “at 42 uM”. In kind it is functional, cell-based. The method in brief: as §3
Series [24] has as its system ViBo. Put plainly: Induction of apoptosis in human ViBo cells assessed as DNA fragmentation at IC50 after 24 hrs by TUNEL assay. In kind it is functional, cell-based. The method in brief:
as §7

Series [25] has as its system ViBo. Put plainly: Induction of apoptosis in human ViBo cells assessed as caspase 3 activation at 65 uM after 24 hrs by immunocytochemistry. Type of series: functional, cell-based. The essentials:
as §2

The subject of series [26] is ViBo. Put plainly: Induction of apoptosis in human ViBo cells assessed as caspase 3 activation at 42 uM after 24 hrs by immunocytochemistry. In kind it is functional, cell-based. The method in brief:
as §2

Series [27] relates to ViBo. Put plainly: Induction of apoptosis in human ViBo cells assessed as chromatin condensation at 42 uM after 24 hrs by DAPI staining. In kind it is functional, cell-based.
Series [28] deals with HeLa. Put plainly: Antiproliferative activity human HeLa cells after 24 hrs by crystal violet staining. Type of series: functional, cell-based. The essentials:
as §4

Series [29] can be described thus: (§8) Antiproliferative activity human ViBo cells after 24 hrs by crystal violet staining. In kind it is functional, cell-based. The essentials:
as §4

Series [30] concerns ViBo. The series is described as §8. Type of series: functional, cell-based. The essentials:
as §4

Molecules are shown by their SMILES. The source made the active and inactive calls. The rule behind the calls is not given here.

As for `CC(=O)O[C@H]1CC[C@@]2(C)[C@@H](CC[C@@H]3[C@@H]2CC(=O)[C@]2(C)[C@@H]([C@H](C)C(=O)CC[C@@H](C)CO)[C@@H](OC(C)=O)C[C@@H]32)C1`, the Activity in series [1] is 28%.
`CC(=O)O[C@H]1CC[C@@]2(C)[C@@H](CC[C@@H]3[C@@H]2CC(=O)[C@]2(C)[C@@H]([C@H](C)C(=O)CC[C@@H](C)CO[C@@H]4O[C@H](CO)[C@@H](O)[C@H](O)[C@H]4O)[C@@H](OC(C)=O)C[C@@H]32)C1`: the result in series [2], in series [3], in series [4], in series [5], in [6] and in series [11] was Active. Moreover, the result in [12], in series [14], in series [16], in [18], in series [19] and in series [21] was Active. The outcome in series [22], in [23], in series [24], in series [25], in [26] and in series [27] was Active. Besides, the Activity entry in [7] was “Dose-dependent effect”; in series [1], 17%; in [8] it was < 20%; in [9], 73.88%; in series [10], 3%; in series [13] it was 13%. The Activity was 71.06% in series [15]; < 20% in series [17]; “Non-toxic” in series [20]; “Dose-dependent effect” in series [28]; “Dose-dependent effect” in series [30]. The half-maximal inhibitory concentration (IC50) in series [7] amounted to 65 µM; in [28], 65 µM; in series [29], 42 µM.
